# RAM network inh: inhibitors of the yeast RAM network, primary screen, dse1pr::URA3 reporter, 5-FOA selection. S. cerevisiae dse1pr::URA3 reporter, 5-FOA growth OD615, 2 d; analog-sensitive cbk1-as2 kinase mutant strain. inhibition, % at 50 µM. hit rate 1.8% among 190,000;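 active = inhibition above a set limit, 3 SD over mean compound inhibition, cut at about 8.4% in these data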;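 also: 0% = DMSO-only wells with no growth and 100% = 10 µM 1-NA-PP1 full growth; inhibition rescues growth on 5-FOA so higher OD means more RAM inhibition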
# Yeast growth inh: growth inhibitors of yeast BB579 in restrictive medium, primary screen, yeast lifespan-shortening project, S. cerevisiae; OD615, 48 h; inhibition, % at 10 µM; hit rate 0.51% among 140,000; AID 804, 2007;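 active = inhibition above a set limit, 3 SD over the mean compound inhibition, cut at about 44% in these data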
#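 Assay system: S. cerevisiae DeaD strain BB579 yeast. Medium: CSMM-D restrictive synthetic medium containing dextrose (glucose). Times: 4 h cell preincubation, 48 h compound exposure, 30 °C humidified. Signal: OD615 turbidity measurement. Benchmarks: positive control amphotericin B 10 µg/mL.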
# Yeast lifespan up: compounds extending yeast replicative lifespan, primary screen, S. cerevisiae, OD615; S. cerevisiae growth with nicotinamide; deaD strain in restrictive glucose medium; inhibition of the nicotinamide effect, % at 10 µM; hit rate 0.68% among 130,000;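 active = inhibition above a set limit, placed 3 SD over the median of all compounds, cut at about 26% in these data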;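 also: 0% = nicotinamide-treated wells and 100% = cells grown without nicotinamide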
#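 Test system – modified budding yeast, DeaD strain · Compound – single dose 10 µM compound, 0.25% DMSO · Times – culture preincubation 4 h, compound exposure 48 h, both 30 °C · Detection – optical density (absorbance) at 615 nm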
# WT yeast gro inh: growth inhibition of WT strain, primary screen, mitochondrial fusion inhibitor project, WT and mutant strains, chemical genetic. mitochondrial fusion phenotypic screen. inhibition, % at 10 µM. hit rate 2.1% among 190,000. AID 1362, 2008; in the data active = inhibition above about 58%; tested in S. cerevisiae
# Starred values were filed as active, the others as inactive; . = no result given. Only some compounds are listed: those with a hit (about 4.3% of all), similar ones and a draw of the others.
SMILES,RAM network inh,Yeast growth inh,Yeast lifespan up,WT yeast gro inh
O=C(CSc1nc2cc(Cl)ccc2s1)c1cc2ccccc2o1,9.4*,-6,-3,40
O=C(c1ccc2ccccc2n1)N1CCN(c2ccccc2O)CC1,1,-30,-8,-3
O=C(CSc1nnc(-c2ccncc2)n1-c1ccccc1)Nc1ccc(C(=O)O)cc1,1,.,.,-9
COC(=O)/C=C1\SC(=NC(=O)c2cccc(Cl)c2)NC1=O,1,-20,-7,1
COC(=O)c1ccccc1NC(=O)COC(=O)c1ccccc1N=Nc1ccc(N(C)C)cc1,5,-53,-2,12
CC(NC(=O)CCCCCN1C(=O)c2ccccc2C1=O)c1ccc2c(c1)CCCC2 (centres undefined),9.1*,-103,-7,25
Cn1c(Cc2ccccc2)nnc1SCc1ccc(C(=O)O)cc1,1,-7,5,-5
Cc1cccn2c(CN3CCCC(c4ccccc4)C3)c(C(=O)N3CCOCC3)nc12 (centres undefined),-2,.,.,5
O=C(CNc1ccc2ccccc2c1)N/N=C/c1ccc(C(=O)O)cc1,5,.,.,-1
CCn1c(=O)c(C(=O)Nc2ncccc2C)c(O)c2ccccc21,0,.,.,59*
CC(C)(C)n1nc(-c2ccc(F)cc2)c2c(N)ncnc21,0,88*,-6,39
Cc1ccc(C(C)C)c(OC(=O)/C=C/c2ccccc2)c1,1,-37,-1,79*
CCc1ccc(Nc2cnn(-c3nc4ccccc4s3)c(=O)c2Cl)cc1,1,-25,-1,63*
C=CCN(CC=C)C(=S)NC(=O)c1ccc(-c2ccccc2)cc1,0,-2,-14,66*
Cc1onc(-c2c(Cl)cccc2Cl)c1C(=O)N1CCc2ccccc2C1,-1,-23,-1,-10
Cc1ccnc(NC(=O)CCC(=O)N(CC(=O)NC(C)(C)C)c2ccc(F)c(Cl)c2)c1,0,.,.,-2
O=C(Nc1ccccc1)Nc1ncc([N+](=O)[O-])s1,3,.,.,70*
O=C(COC(=O)/C=C/c1ccc(Cl)cc1)Nc1ccccc1,0,.,.,-6
O=C(COC(=O)c1ccc(CO)cc1)NCc1cccs1,1,0,4,-12
N#CC(C(=O)OC1CCCCC1)c1nc2ccccc2nc1N1CCCCC1 (centres undefined),5,-26,-2,17
CSCCC(NC(=O)OC(C)(C)C)C(=O)Oc1ccc2c(=O)c(-c3ccc4c(c3)OCCO4)coc2c1 (centres undefined),8.7*,-12,-14,-30
COC(=O)c1ccc(-n2c(C)cc(C(=O)COC(=O)CC3Sc4ccccc4NC3=O)c2C)cc1 (centres undefined),8.8*,-28,-2,41
Cc1ccc(C(=O)c2c(NC(=O)c3cccnc3)sc3c2CCCC3)cc1,3,-36,-7,61*
Cc1ccc(N2CCOCC2)c2c1C(=O)c1ccccc1C2=O,0,63*,-6,57
COc1ccc(N=c2oc3cc(O)ccc3cc2C(=O)NCC2CCCO2)cc1 (centres undefined),4,-83,-8,16
SMILES,RAM network inh,Yeast growth inh,Yeast lifespan up,WT yeast gro inh
CC1=C/C(=N\OS(=O)(=O)c2ccccc2)C(C)=CC1=O,-1,100*,-19,75
CCOC(=O)CC(NC(=O)Cn1nnc(-c2ccccc2Cl)n1)c1ccc(OC)cc1 (centres undefined),6,.,.,14
COc1cc(-c2nnc(SCC(=O)OC3CCCCC3)o2)cc(OC)c1OC,9.0*,-54,-11,8
O=C(Nc1ccccc1Oc1ccccc1)c1cc([N+](=O)[O-])ccc1Cl,5,-23,1,76*
CC(C)(C)C(=O)/C(=C/c1cccc([N+](=O)[O-])c1)n1cncn1,-1,4,56*,62*
Cc1ccc(-n2sc3ccccc3c2=O)cc1S(=O)(=O)N1CCCCC1,7,-6,3,94*
FC(F)(F)c1cc(C(F)(F)F)c2ccc(N3CCN(c4ccc(Cl)cc4)CC3)nc2n1,1,-49,-20,12
CC1CCCCN1c1nc(-c2ccncc2)nc2ccccc12 (centres undefined),1,-38,-6,59*
COc1ccc(S(=O)(=O)N2CCC(C(=O)N3CCCCC3)CC2)cc1OC,-1,-37,6,61*
Cc1cnc(NC(=O)CSc2nnc(Cc3ccccc3)n2C)s1,1,-51,-4,4
O=c1c(Cl)c(NCc2ccccc2Cl)cnn1C12CC3CC(CC(C3)C1)C2,3,-41,16,35
COc1ccc(C2CC(=O)c3cnc(Nc4cc(C)cc(C)c4)nc3C2)cc1 (centres undefined),6,-26,-7,69*
Cc1ccc(N2CCN(C(=O)c3ccccc3Br)CC2)c(C)c1,-1,-56,-8,17
CCCN(CCC)S(=O)(=O)c1ccc(C(=O)N2CCCc3ccccc32)cc1,8,-46,8,5
CCOc1ccc(NC(=S)Nc2cc(-c3ccccc3)[nH]n2)cc1,5,-19,-4,44
O=C1C(=C(c2ccccc2)c2ccccc2)Nc2ccccc21,0,-18,5,13
CN(CCC#N)C(=S)NC(=O)c1ccc(S(=O)(=O)N2CCOCC2)cc1,1,.,.,-1
COc1ccccc1CNc1nc(S(=O)(=O)c2ccccc2)c(Cl)s1,9.8*,-59,-3,40
COc1cccc(-n2nnnc2S(C)(=O)=O)c1,-1,74*,18,62
COc1ccc(C2CC(=O)Nc3n[nH]c(-c4ccccc4)c32)cc1OC (centres undefined),6,.,.,-12
CSc1nc(-c2ccc(N(C)C)cc2)c(C#N)c(=O)n1C,6,.,.,-8
Cc1ccc(C2CC(c3ccc(Cl)cc3)=NNC2=O)cc1 (centres undefined),-2,-53,-1,13
O=C(c1ccc(S(=O)(=O)Nc2ccc(F)cc2)cc1)N1CCN(c2ccccn2)CC1,2,.,.,6
Cc1cc(C(F)(F)F)n(-c2nc(C(=O)NNS(=O)(=O)c3ccccc3[N+](=O)[O-])cs2)n1,2,.,.,16
CCN1CCN(c2nc(-c3ccccc3)nc3ccccc23)CC1,0,-17,2,-10
SMILES,RAM network inh,Yeast growth inh,Yeast lifespan up,WT yeast gro inh
Cc1ccccc1-c1ncc(CN2CCC(CO)(CCCc3ccccc3)CC2)cn1,1,.,.,87*
Cc1csc(NC(=O)c2cc(-c3ccccc3)nc3ccccc23)n1,2,-15,-5,62*
CCN(CC)c1ccc(/C=C2/C(=O)ON=C2C)cc1,1,-34,40*,3
CN1CCN(c2cc(N3CCc4ccccc4C3)c(F)cc2[N+](=O)[O-])CC1,1,-5,-2,87*
O=[N+]([O-])c1ccc(NCCCNS(=O)(=O)c2ccc(Cl)cc2)c(Cl)c1,10*,-37,-13,60*
O=C(CN(c1cccc([N+](=O)[O-])c1)S(=O)(=O)c1ccccc1)NCc1ccccc1,4,-25,3,-6
O=C(COC(=O)C1(c2ccc(Cl)cc2)CCCC1)Nc1ncc(C(F)(F)F)cc1Cl,8.9*,-54,3,68*
Cc1c(C)n(Cc2ccccc2)c2ccc(C(=O)OCCCN(C)C)cc12,1,.,.,87*
Cc1ccccc1Nc1nc(N)nc(CSc2nc3ccccc3s2)n1,2,-20,-5,47
CCOC(=O)N(C)OC(=O)Nc1ccc(Cl)c(Cl)c1,1,-55,-10,62*

# Assay outcomes deposited in PubChem by SRMLSC.
